Active and inactive are the calls of the source. No cut-off for these calls is given here.
Key:
MDA-MB-231 [1] = assay: Inhibition of human MDA-MB-231 cell invasion at 20 to 30 uM after 24 hrs by Transwell assay; format: functional, cell-based
Method in brief: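 Transwell inserts with 8 µm pores precoated with Matrigel. Cells seeded at 8 × 10^4 cells/mL in serum-free medium with compound or DMSO, 24 h. Lower wells hold 5% FBS-containing medium as chemoattractant. Invaded cells fixed and stained, then counted in three random fields. Run in triplicate, expressed as percent of untreated control.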

[2] = biological target: Focal adhesion kinase 1 (Homo sapiens) (UniProt Q05397); assay: Inhibition of FAK phosphorylation at Tyr397 in human MDA-MB-231 cells after 24 hrs by Western blotting analysis; format: cell-based
Focal adhesion kinase 1 (Homo sapiens), sequence (Q05397 2-1052 limits assumed): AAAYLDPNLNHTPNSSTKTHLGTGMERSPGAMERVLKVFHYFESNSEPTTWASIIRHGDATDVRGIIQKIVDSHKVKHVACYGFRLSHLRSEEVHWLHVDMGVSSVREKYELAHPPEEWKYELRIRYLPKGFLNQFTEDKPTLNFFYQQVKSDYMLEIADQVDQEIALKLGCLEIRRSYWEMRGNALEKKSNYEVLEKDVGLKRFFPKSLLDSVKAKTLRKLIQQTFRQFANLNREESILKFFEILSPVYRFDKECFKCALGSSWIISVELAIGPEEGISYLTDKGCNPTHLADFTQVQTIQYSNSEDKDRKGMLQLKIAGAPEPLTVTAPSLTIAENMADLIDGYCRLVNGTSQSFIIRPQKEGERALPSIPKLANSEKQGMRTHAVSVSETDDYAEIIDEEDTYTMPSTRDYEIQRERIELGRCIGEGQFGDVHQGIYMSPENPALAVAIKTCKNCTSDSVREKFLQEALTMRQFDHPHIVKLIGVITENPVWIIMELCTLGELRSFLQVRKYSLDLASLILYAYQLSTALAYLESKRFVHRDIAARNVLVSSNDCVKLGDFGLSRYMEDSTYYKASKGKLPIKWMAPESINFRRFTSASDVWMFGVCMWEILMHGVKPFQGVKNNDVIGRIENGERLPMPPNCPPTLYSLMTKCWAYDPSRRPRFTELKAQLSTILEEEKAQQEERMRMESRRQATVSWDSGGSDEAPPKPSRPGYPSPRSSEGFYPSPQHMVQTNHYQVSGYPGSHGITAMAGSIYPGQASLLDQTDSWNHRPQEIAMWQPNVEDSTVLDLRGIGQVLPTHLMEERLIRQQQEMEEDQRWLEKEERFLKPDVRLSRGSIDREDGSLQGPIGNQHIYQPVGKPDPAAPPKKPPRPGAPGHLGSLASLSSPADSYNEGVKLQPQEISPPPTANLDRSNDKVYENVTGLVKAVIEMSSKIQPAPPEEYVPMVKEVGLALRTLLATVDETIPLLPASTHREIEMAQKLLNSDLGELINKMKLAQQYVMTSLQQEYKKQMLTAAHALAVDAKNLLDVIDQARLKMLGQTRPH
Method in brief: (§1)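 Cells treated 24 h with the indicated concentrations. Lysates immunoblotted with antibodies to total FAK, phospho-FAK (Y397), total paxillin and Rac1, with β-actin as internal control. Bands detected by enhanced chemiluminescence.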

MDA-MB-231 [3] = assay: Antimigratory activity against human MDA-MB-231 cells at 25 uM after 24 hrs by scratch wound healing assay; format: functional, cell-based
Method in brief: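 Cells grown overnight at 37 °C to a confluent monolayer in duplicate wells, then scratched with a pipette tip. Migration into the wound photographed at 0 and 24 h at 100× magnification.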

MDA-MB-231 [4] = assay: Effect on paxillin expression level in human MDA-MB-231 cells after 24 hrs by Western blotting analysis; format: functional, cell-based; method in brief: as §1
MDA-MB-231 [5] = assay: Inhibition of human MDA-MB-231 cell adhesion to collagen 4 after 48 hrs by crystal violet staining-based spectrophotometric analysis; format: functional
Method in brief: (§2)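 Cells pretreated 48 h with compound, trypsinized, and resuspended at 2 × 10^5 cells/mL in DMEM with 0.1% BSA. Added to wells coated overnight at 4 °C with fibronectin or collagen IV ([…] as printed), then blocked with 0.1% BSA. Adhesion 60 min at 37 °C. Adherent cells fixed in 10% formaldehyde and stained with 0.05% crystal violet. Dye extracted, A595 read. Reported as percent of untreated control, triplicate.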

MDA-MB-231 [6] = assay: Inhibition of human MDA-MB-231 cell adhesion to fibronectin after 48 hrs by crystal violet staining-based spectrophotometric analysis; format: functional; method in brief: as §2
MDA-MB-231 [7] = assay: Cytotoxicity against human MDA-MB-231 cells at 10 to 30 uM after 48 hrs by MTT assay; format: functional, cell-based
MDA-MB-231 [8] = assay: Antimigratory activity against human MDA-MB-231 cells after overnight incubation by Boyden chamber assay; format: functional, cell-based
Method in brief: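 Boyden chamber (8 µm polycarbonate membrane coated with Matrigel, […] as printed). Cells trypsinized into serum-free medium at 2.5 × 10^5 cells/mL containing test agent, placed in upper chamber. Lower chamber holds medium with 5% FBS as chemoattractant. Overnight at 37 °C. Transmigrated cells fixed in methanol, Giemsa-stained, counted in three random fields. IC50 is the mean of three independent experiments.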

MDA-MB-231 [9] = assay: Effect on FAK expression level in human MDA-MB-231 cells at 10 to 30 uM after 24 hrs by Western blotting analysis; format: functional, cell-based; method in brief: as §1
MDA-MB-231 [10] = assay: Effect on RAC1 expression level in human MDA-MB-231 cells at 10 to 30 uM after 24 hrs by Western blotting analysis; format: functional, cell-based; method in brief: as §1
MDA-MB-231 [11] = assay: Inhibition of human MDA-MB-231 cell adhesion to fibronectin at 10 to 30 uM after 48 hrs by crystal violet staining-based spectrophotometric analysis relative to control; format: functional; method in brief: as §2
MDA-MB-231 [12] = assay: Inhibition of human MDA-MB-231 cell adhesion to fibronectin at 30 uM after 48 hrs by crystal violet staining-based spectrophotometric analysis relative to control; format: functional; conditions: MDA-MB-231, 48 h; method in brief: as §2
MDA-MB-231 [13] = assay: Inhibition of human MDA-MB-231 cell adhesion to fibronectin at 10 uM after 48 hrs by crystal violet staining-based spectrophotometric analysis relative to control; format: functional; conditions: MDA-MB-231, 48 h; method in brief: as §2
MDA-MB-231 [14] = assay: Inhibition of human MDA-MB-231 cell adhesion to fibronectin at 20 uM after 48 hrs by crystal violet staining-based spectrophotometric analysis relative to control; format: functional; conditions: MDA-MB-231, 48 h; method in brief: as §2

inhibition [2] | IC50 (MDA-MB-231 [8]) [µM] | SMILES | inhibition (MDA-MB-231 [1]) | Activity (MDA-MB-231 [3]) | Activity (MDA-MB-231 [4]) | inhibition (MDA-MB-231 [5]) | inhibition (MDA-MB-231 [6]) | Activity (MDA-MB-231 [7]) | Activity (MDA-MB-231 [8]) | Activity (MDA-MB-231 [9]) | Activity (MDA-MB-231 [10]) | inhibition (MDA-MB-231 [11]) | adhesion % at 30 µM (MDA-MB-231 [12]) [%] | adhesion % at 10 µM (MDA-MB-231 [13]) [%] | adhesion % at 20 µM (MDA-MB-231 [14]) [%]
Dose-dependent effect | 11.7 | CCCCCCCCCCCCCC(=O)NCCNC(=O)C(C)(C)C(=O)NCCO[C@H]1O[C@H](COC(C)=O)[C@@H](OC(C)=O)[C@H](OC(C)=O)[C@@H]1OC(C)=O | Active | Active | Dose-dependent effect | Dose-dependent effect | Dose-dependent effect | inactive | Dose-dependent effect | inactive | inactive | – | – | – | –
– | – | CCCCCCCCCCCCCC(=O)NCCNC(=O)C(C)(C)C(=O)NCC(=O)O | Active | Active | – | – | – | inactive | – | – | – | Active | – | – | –
Dose-dependent effect | 11.8 | CCCCCCCCCCCCCC(=O)NCCNC(=O)C(C)(C)C(=O)NCCO[C@@H]1O[C@H](COC(C)=O)[C@H](OC(C)=O)[C@H](OC(C)=O)[C@H]1OC(C)=O | Active | Active | Dose-dependent effect | Dose-dependent effect | Dose-dependent effect | inactive | Dose-dependent effect | inactive | inactive | – | 58 | 79 | 69
– | > 50 | CCCCCCCCCCCCCC(=O)NCCNC(=O)C(C)(C)C(=O)NCCO[C@@H]1O[C@H](COC(C)=O)[C@@H](O[C@@H]2O[C@H](COC(C)=O)[C@H](OC(C)=O)[C@H](OC(C)=O)[C@H]2OC(C)=O)[C@H](OC(C)=O)[C@H]1OC(C)=O | Active | Active | – | Dose-dependent effect | Dose-dependent effect | inactive | – | – | – | – | – | – | –

From ChEMBL document CHEMBL2390849, “Glycosylation enhances the anti-migratory activities of isomalyngamide A analogs” (Eur J Med Chem, 2013)
